The subject of one experiment is DU-145. Briefly: Antiproliferative activity against human DU145 cells by SRB assay. It is filed as functional. The method in brief:
(§1)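 NCI 60-cell-line human tumor panel. Compounds first screened at one dose of 10^-5 M. Selected compounds then tested at five concentrations from 10^-8 to 10^-4 M. GI50 is the concentration giving 50% growth inhibition. GI50 values outside the tested range are assigned 10^-8 M or 10^-4 M.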
A general note: In SRB staining, fixed cells bind dye roughly in proportion to their protein.

The subject of a further experiment is HCT-116. Briefly: Antiproliferative activity against human HCT116 cells by SRB assay. Type of experiment: functional. Summed up: as §1
In the next experiment the test system is OVCAR-3. The experiment can be described thus: Antiproliferative activity against human OVCAR3 cells by SRB assay. Type of experiment: functional. The method in brief: as §1
For experiment [1], the target named is T1, DNA topoisomerase 1 (Homo sapiens) (UniProt P11387).
T1 sequence (whole entry): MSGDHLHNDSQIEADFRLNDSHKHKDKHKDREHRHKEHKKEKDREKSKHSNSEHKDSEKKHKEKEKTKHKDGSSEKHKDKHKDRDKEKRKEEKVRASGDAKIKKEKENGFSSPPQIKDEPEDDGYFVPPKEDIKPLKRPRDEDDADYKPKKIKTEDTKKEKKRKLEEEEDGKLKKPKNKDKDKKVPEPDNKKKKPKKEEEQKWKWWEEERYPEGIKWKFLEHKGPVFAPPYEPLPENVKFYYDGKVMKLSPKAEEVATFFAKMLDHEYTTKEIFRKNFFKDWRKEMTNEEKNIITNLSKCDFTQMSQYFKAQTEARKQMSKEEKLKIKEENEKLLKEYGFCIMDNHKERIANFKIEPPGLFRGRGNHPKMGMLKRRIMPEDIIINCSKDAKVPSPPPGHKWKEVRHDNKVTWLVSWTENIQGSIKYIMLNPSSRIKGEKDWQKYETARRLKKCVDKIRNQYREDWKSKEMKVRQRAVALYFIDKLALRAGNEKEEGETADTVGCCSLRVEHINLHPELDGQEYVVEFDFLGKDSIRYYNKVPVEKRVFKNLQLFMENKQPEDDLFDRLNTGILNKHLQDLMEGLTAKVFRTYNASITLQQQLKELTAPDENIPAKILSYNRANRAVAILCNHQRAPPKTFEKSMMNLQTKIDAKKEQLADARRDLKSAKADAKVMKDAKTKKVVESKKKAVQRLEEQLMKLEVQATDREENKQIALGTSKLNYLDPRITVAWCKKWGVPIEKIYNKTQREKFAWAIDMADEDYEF
Briefly: Inhibition of recombinant human TOP1 mediated DNA cleavage after 20 mins by gel electrophoresis relative to camptothecin. More on the design: concentration or dose not given beside the values. The method in brief:
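117-bp oligonucleotide containing Top1 cleavage sites, 3'-end labeled with [α-32P]-dGTP by Klenow fill-in. About 2 nM substrate incubated with recombinant Top1 and various compound concentrations for 20 min at 25 °C in 10 mM Tris-HCl pH 7.5, 50 mM KCl, 5 mM MgCl2, 0.1 mM EDTA, 15 μg/mL BSA. Stopped with 0.5% SDS, run on 20% denaturing PAGE, phosphorimaged.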

For a further experiment, the system named is MCF7. Briefly: Antiproliferative activity against human MCF7 cells by SRB assay. It is filed as functional. Summed up:
as §1

The subject of a further experiment is SN12C. Briefly: Antiproliferative activity against human SN12C cells by SRB assay. It is filed as functional. Summed up: as §1
Another experiment deals with SF-539. Briefly: Antiproliferative activity against human SF539 cells by SRB assay. It is filed as functional. Summed up:
as §1

A further experiment deals with UACC-62. Briefly: Antiproliferative activity against human UACC62 cells by SRB assay. It is filed as functional. The method in brief:
as §1

The next experiment deals with HOP-62. Briefly: Antiproliferative activity against human HOP62 cells by SRB assay. Type of experiment: functional. The method in brief:
as §1

With `O=C(CO)Cn1c2c(c3ccccc3c1=O)C(=O)c1ccccc1-2`, the GI50 was found to be 17.8 µM in the experiment with DU-145; 30.9 µM in the experiment with HCT-116; 5.23 µM with OVCAR-3; 32.3 µM with MCF7; 81.3 µM in the experiment with SN12C; 20 µM with SF-539. The concentration for 50% growth inhibition (GI50) was determined as 58.9 µM in the experiment with UACC-62 and 40.7 µM in the experiment on HOP-62. Also, the inhibition in experiment [1] worked out at 20%.

On to `O=C1c2ccccc2-c2c1c1ccccc1c(=O)n2C[C@H](O)[C@H](O)[C@H](O)[C@H](O)CO`, for which the GI50 in the experiment on DU-145 worked out at 3.31 µM; in the experiment on HCT-116, 4.17 µM; in the experiment on OVCAR-3, 13.8 µM; in the experiment with MCF7, 1.78 µM; in the experiment with SN12C, 3.39 µM; with SF-539, 5.75 µM. The GI50 in the experiment with UACC-62 is 2.95 µM; in the experiment on HOP-62, 3.23 µM.

On to `COc1cc2c3c(n(CCCn4ccnc4)c(=O)c2cc1OC)-c1cc2c(cc1C3=O)OCO2` [INDIMITECAN], for which the inhibition in [1] was over 95%. The compound also registered a 50% growth inhibitory concentration (GI50) in the experiment on MCF7 of 0.01 µM.

`O=C1c2ccccc2-c2c1c1ccccc1c(=O)n2C[C@H](O)[C@@H](O)[C@H](O)CO`: the GI50 in the experiment with HCT-116 is 3.39 µM; in the experiment on OVCAR-3 it was 24 µM; with MCF7 it was 1.74 µM; in the experiment with SN12C, 2.24 µM; with SF-539, 7.94 µM; in the experiment on UACC-62, 2.88 µM. The same compound had a GI50 in the experiment on HOP-62 of 3.23 µM. Also, in experiment [1], the inhibition is 50%.

On to `O=C1c2ccccc2-c2c1c1ccccc1c(=O)n2C[C@@H](O)[C@@H](O)[C@H](O)[C@H](O)CO`, for which the inhibition in experiment [1] is 20%.

Take `NCC(O)Cn1c2c(c3ccccc3c1=O)C(=O)c1ccccc1-2` (racemic): the concentration for 50% growth inhibition (GI50) is 0.13 µM in the experiment with DU-145; 0.263 µM in the experiment with HCT-116; 1.32 µM in the experiment on OVCAR-3; 0.198 µM in the experiment with MCF7; 0.206 µM in the experiment with SN12C; 0.344 µM with SF-539. Further, the values for the concentration for 50% growth inhibition (GI50) in the experiment with UACC-62 and in the experiment on HOP-62 were 0.318 µM and 0.276 µM, respectively. Further, in [1], the inhibition is 50%.

In the case of `COc1cc2c3c(n(C)c(=O)c2cc1OC)-c1cc2c(cc1C3=O)OCO2`, the GI50 with DU-145 is 37 µM; with HCT-116, 35 µM; with MCF7, 1.58 µM; in the experiment on SN12C it was 68 µM; in the experiment on UACC-62, 4.2 µM; in the experiment on HOP-62 it was 1.3 µM.

As to `O=C1c2ccccc2-c2c1c1ccccc1c(=O)n2C[C@H](O)[C@@H](O)[C@H](O)[C@H](O)CO`, the inhibition in experiment [1] came out at 50%.

Turning to `O=C1c2ccccc2-c2c1c1ccccc1c(=O)n2C[C@@H](O)[C@H](O)[C@H](O)CO`, the GI50 was 16.6 µM in the experiment on DU-145; over 100 µM with OVCAR-3; 4.57 µM in the experiment with MCF7; 20 µM in the experiment with SN12C; 7.59 µM in the experiment with SF-539; 7.41 µM with UACC-62. Besides, in the experiment on HOP-62, halving of growth (GI50) required 8.71 µM. The inhibition in experiment [1] was determined as 50%.

For `O=C1c2ccccc2-c2c1c1ccc([N+](=O)[O-])cc1c(=O)n2C[C@H](O)CO`, the 50% growth inhibitory concentration (GI50) with DU-145 is 0.04 µM; in the experiment with HCT-116, 0.025 µM; in the experiment on OVCAR-3 it was 0.309 µM; in the experiment on MCF7 it was 0.016 µM; with SN12C, 0.241 µM; with SF-539 it was 0.157 µM. For the same compound, the concentration for 50% growth inhibition (GI50) came to 0.098 µM in the experiment on UACC-62 and 0.089 µM in the experiment with HOP-62. Further, in [1], the inhibition is over 95%.

In the case of `C[C@H](O)Cn1c2c(c3ccccc3c1=O)C(=O)c1ccccc1-2`, in [1], the inhibition was 75%.

For the compound `CC(CO)n1c2c(c3ccccc3c1=O)C(=O)c1ccccc1-2` (racemic), the GI50 with DU-145 was 23.7 µM; in the experiment on HCT-116 it was 15.9 µM; in the experiment with OVCAR-3, 25.7 µM; in the experiment on MCF7, 34.4 µM; with SN12C, 37.1 µM; with SF-539 it was 14.4 µM. Besides, the GI50 in the experiment with UACC-62 was found to be 11.7 µM; in the experiment with HOP-62, 17.6 µM. The inhibition in [1] turned out to be 20%.

As for `O=C1c2ccccc2-c2c1c1ccccc1c(=O)n2C[C@@H](O)CO`, the GI50 came out at 2.34 µM in the experiment on DU-145; 4.47 µM in the experiment on HCT-116; 16.1 µM with OVCAR-3; 3.04 µM with MCF7; 3.77 µM with SN12C; 5.72 µM with SF-539. Also, the GI50 with UACC-62 amounted to 4.36 µM; in the experiment with HOP-62, 3.79 µM. The inhibition in [1] turned out to be 50%.

In the case of `O=C1c2ccccc2-c2c1c1ccccc1c(=O)n2C[C@H](O)[C@H](O)[C@H](O)CO`, the GI50 stood at 1.32 µM in the experiment on DU-145; 3.39 µM in the experiment with HCT-116; 13.5 µM in the experiment on OVCAR-3; 1.38 µM in the experiment on MCF7; 2.4 µM with SN12C; 2.14 µM in the experiment with SF-539. The 50% growth inhibitory concentration (GI50) was found to be 3.23 µM with UACC-62 and 2.95 µM with HOP-62. The inhibition in experiment [1] amounted to 0%.

In the case of `O=C1c2ccccc2-c2c1c1ccccc1c(=O)n2C[C@@H](O)[C@@H](O)[C@H](O)CO`, the GI50 was 3.98 µM in the experiment on DU-145; 3.39 µM in the experiment with HCT-116; 13.2 µM in the experiment with OVCAR-3; 1.9 µM with MCF7; 5.01 µM in the experiment with SN12C; 11.2 µM with SF-539. Also, the 50% growth inhibitory concentration (GI50) stood at 6.31 µM in the experiment with UACC-62 and 6.46 µM in the experiment on HOP-62. Moreover, in [1], the inhibition is 75%.

With `CC[C@@]1(O)C(=O)OCc2c1cc1n(c2=O)Cc2cc3ccccc3nc2-1` [CAMPTOTHECIN], in the experiment on MCF7, it took 0.01 µM to inhibit growth by half (GI50).

Consider `COc1cc2c3c(n(C[C@H](O)CO)c(=O)c2cc1OC)-c1ccccc1C3=O`, for which the GI50 with DU-145 came to 0.419 µM; in the experiment on HCT-116, 0.23 µM; in the experiment on OVCAR-3, 0.287 µM; in the experiment on MCF7 it was 0.097 µM; with SN12C, 0.501 µM; in the experiment on SF-539 it was 0.214 µM. The GI50 with UACC-62 worked out at 0.144 µM; in the experiment on HOP-62 it was 0.336 µM. The inhibition in experiment [1] worked out at 75%.

In the case of `CC(O)Cn1c2c(c3ccccc3c1=O)C(=O)c1ccccc1-2` (racemic), the GI50 in the experiment with DU-145 amounted to 4.36 µM; in the experiment with HCT-116, 5.75 µM; in the experiment on OVCAR-3, 16.2 µM; with MCF7 it was 3.8 µM; in the experiment on SN12C, 3.98 µM; in the experiment with SF-539, 6.76 µM. The GI50 was 6.16 µM in the experiment with UACC-62 and 3.46 µM with HOP-62. Also, the inhibition in experiment [1] was 20%.

As to `O=C1c2ccccc2-c2c1c1ccccc1c(=O)n2C[C@H](O)CO`, the GI50 in the experiment on DU-145 was 5.75 µM; in the experiment with OVCAR-3 it was 14.5 µM; in the experiment on MCF7 it was 4.9 µM; with SN12C it was 6.92 µM; in the experiment on SF-539, 7.41 µM; in the experiment on UACC-62 it was 5.37 µM. Further, in the experiment on HOP-62, halving of growth (GI50) required 5.01 µM. Also, the inhibition in experiment [1] turned out to be 75%.

Consider `O=C1c2ccccc2-c2c1c1ccccc1c(=O)n2C[C@H](O)[C@@H](O)[C@@H](O)[C@H](O)CO`, for which the inhibition in experiment [1] is 20%.

For `COc1cc2c3c(n(CCCNCCO)c(=O)c2cc1OC)-c1cc2c(cc1C3=O)OCO2` [LMP-744], the GI50 in the experiment with OVCAR-3 is 0.5 µM; in the experiment on MCF7 it was under 0.01 µM; in the experiment with SF-539, 0.04 µM. Further, the inhibition in [1] was over 95%.

With `COc1cc2c3c(n(CCCN4CCOCC4)c(=O)c2cc1OC)-c1cc2c(cc1C3=O)OCO2` [INDOTECAN], the inhibition in experiment [1] is over 95%. The compound further displayed a concentration for 50% growth inhibition (GI50) in the experiment with MCF7 of 0.37 µM.

`C[C@@H](CO)n1c2c(c3ccccc3c1=O)C(=O)c1ccccc1-2`: the inhibition in experiment [1] stood at 50%.

For `C[C@H](CO)n1c2c(c3ccccc3c1=O)C(=O)c1ccccc1-2`, in [1], the inhibition came to 20%.

Usually GI50 stands for the concentration giving 50% growth inhibition. By inhibition is commonly meant the percentage by which the read-out fell short of the control.

Values taken from ChEMBL document CHEMBL1821653, “Alcohol-, diol-, and carbohydrate-substituted indenoisoquinolines as topoisomerase I inhibitors: investigating the relationships involving stereochemistry, hydrogen bonding, and biological activity” (2011).
